Data from ChEMBL document CHEMBL2157880, “Synthesis, antimycobacterial and antibacterial activity of ciprofloxacin derivatives containing a N-substituted benzyl moiety” (2012).
≈ marks a conversion by molar mass, not a printed value.

Key:
Format in all cases: functional
[1] = test system: Enterococcus faecium; assay: Antibacterial activity against Enterococcus faecium 10-9 after 18 to 24 hrs by NCCLS method
In short: (§1)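 Standard NCCLS (M100-S11) MIC testing against Gram-positive and Gram-negative strains. Plates were incubated at 35 °C for 18–24 h. The MIC was read as the lowest concentration giving complete inhibition of visible bacterial growth.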

[2] = test system: Klebsiella pneumoniae; assay: Antibacterial activity against Klebsiella pneumoniae 10-3 after 18 to 24 hrs by NCCLS method; in short: as §1
[3] = test system: Staphylococcus aureus; assay: Antibacterial activity against methicillin-sensitive Staphylococcus aureus 10-13 after 18 to 24 hrs by NCCLS method; in short: as §1
[4] = test system: Escherichia coli; assay: Antibacterial activity against extended spectrum beta-lactamases producing Escherichia coli 10-2 after 18 to 24 hrs by NCCLS method; in short: as §1
[5] = test system: Staphylococcus epidermidis; assay: Antibacterial activity against methicillin-resistant Staphylococcus epidermidis 10-10 after 18 to 24 hrs by NCCLS method
In short: (§2)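 Incubated at 35 °C for 18–24 h under NCCLS (M100-S11) standards. MIC was read as the lowest concentration giving complete inhibition of visible bacterial growth.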

[6] = test system: Enterococcus faecalis; assay: Antibacterial activity against Enterococcus faecalis 10-7 after 18 to 24 hrs by NCCLS method; in short: as §1
[7] = test system: Escherichia coli; assay: Antibacterial activity against extended spectrum beta-lactamases producing Escherichia coli 10-4 after 18 to 24 hrs by NCCLS method; in short: as §1
[8] = test system: Escherichia coli; assay: Antibacterial activity against Escherichia coli ATCC 25922 after 18 to 24 hrs by NCCLS method; in short: as §1
[9] = test system: Pseudomonas aeruginosa; assay: Antibacterial activity against Pseudomonas aeruginosa 10-20 after 18 to 24 hrs by NCCLS method; in short: as §1
[10] = test system: Escherichia coli; assay: Antibacterial activity against Escherichia coli 10-3 after 18 to 24 hrs by NCCLS method; in short: as §1
[11] = test system: Klebsiella pneumoniae; assay: Antibacterial activity against extended spectrum beta-lactamases producing Klebsiella pneumoniae 10-2 after 18 to 24 hrs by NCCLS method; in short: as §1
[12] = test system: Klebsiella pneumoniae; assay: Antibacterial activity against extended spectrum beta-lactamases producing Klebsiella pneumoniae 10-1 after 18 to 24 hrs by NCCLS method; in short: as §1
[13] = test system: Klebsiella pneumoniae; assay: Antibacterial activity against Klebsiella pneumoniae 10-2 after 18 to 24 hrs by NCCLS method; in short: as §1
[14] = test system: Staphylococcus aureus; assay: Antibacterial activity against methicillin-resistant Staphylococcus aureus 10-13 after 18 to 24 hrs by NCCLS method; in short: as §2
[15] = test system: Pseudomonas aeruginosa; assay: Antibacterial activity against Pseudomonas aeruginosa 10-12 after 18 to 24 hrs by NCCLS method; in short: as §1
[16] = test system: Staphylococcus aureus; assay: Antibacterial activity against methicillin-resistant Staphylococcus aureus 10-11 after 18 to 24 hrs by NCCLS method; in short: as §2
[17] = test system: Staphylococcus aureus; assay: Antibacterial activity against methicillin-resistant Staphylococcus aureus 10-15 after 18 to 24 hrs by NCCLS method; in short: as §2
[18] = test system: Staphylococcus aureus; assay: Antibacterial activity against methicillin-sensitive Staphylococcus aureus 10-11 after 18 to 24 hrs by NCCLS method; in short: as §1
[19] = test system: Staphylococcus epidermidis; assay: Antibacterial activity against methicillin-sensitive Staphylococcus epidermidis 10-15 after 18 to 24 hrs by NCCLS method; in short: as §2
[20] = test system: Klebsiella pneumoniae; assay: Antibacterial activity against Klebsiella pneumoniae 10-4 after 18 to 24 hrs by NCCLS method; in short: as §1
[21] = test system: Klebsiella pneumoniae; assay: Antibacterial activity against extended spectrum beta-lactamases producing Klebsiella pneumoniae 10-3 after 18 to 24 hrs by NCCLS method; in short: as §1
[22] = test system: Escherichia coli; assay: Antibacterial activity against Escherichia coli 10-2 after 18 to 24 hrs by NCCLS method; in short: as §1
[23] = test system: Mycobacterium tuberculosis; assay: Antimycobacterial activity against Mycobacterium tuberculosis H37Rv ATCC 27294 by microplate alamar blue assay
In short: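 Microplate Alamar Blue fluorescence assay on strain H37Rv ATCC 27294. MIC was the lowest concentration cutting fluorescence by ≥90% against the mean of replicate bacterium-only controls.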

[24] = test system: Staphylococcus aureus; assay: Antibacterial activity against methicillin-sensitive Staphylococcus aureus 10-14 after 18 to 24 hrs by NCCLS method; in short: as §1
[25] = test system: Staphylococcus epidermidis; assay: Antibacterial activity against methicillin-resistant Staphylococcus epidermidis 10-13 after 18 to 24 hrs by NCCLS method; in short: as §2
[26] = test system: Pseudomonas aeruginosa; assay: Antibacterial activity against Pseudomonas aeruginosa 10-15 after 18 to 24 hrs by NCCLS method; in short: as §1
[27] = test system: Enterococcus faecalis; assay: Antibacterial activity against Enterococcus faecalis 10-5 after 18 to 24 hrs by NCCLS method; in short: as §1
[28] = test system: Pseudomonas aeruginosa; assay: Antibacterial activity against Pseudomonas aeruginosa 10-5 after 18 to 24 hrs by NCCLS method; in short: as §1
[29] = test system: Streptococcus pneumoniae; assay: Antibacterial activity against Streptococcus pneumoniae 10-1 after 18 to 24 hrs by NCCLS method; in short: as §1
[30] = test system: Pseudomonas aeruginosa; assay: Antibacterial activity against Pseudomonas aeruginosa 10-18 after 18 to 24 hrs by NCCLS method; in short: as §1
[31] = test system: Staphylococcus epidermidis; assay: Antibacterial activity against methicillin-sensitive Staphylococcus epidermidis 10-11 after 18 to 24 hrs by NCCLS method; in short: as §1
[32] = test system: Enterococcus faecalis; assay: Antibacterial activity against Enterococcus faecalis 10-6 after 18 to 24 hrs by NCCLS method; in short: as §1
[33] = test system: Streptococcus pneumoniae; assay: Antibacterial activity against Streptococcus pneumoniae 10-6 after 18 to 24 hrs by NCCLS method; in short: as §1
[34] = test system: Enterococcus faecium; assay: Antibacterial activity against Enterococcus faecium 10-6 after 18 to 24 hrs by NCCLS method; in short: as §1
[35] = test system: Staphylococcus aureus; assay: Antibacterial activity against Staphylococcus aureus ATCC 2592 after 18 to 24 hrs by NCCLS method; in short: as §1
[36] = test system: Pseudomonas aeruginosa; assay: Antibacterial activity against Pseudomonas aeruginosa 10-9 after 18 to 24 hrs by NCCLS method; in short: as §1
[37] = test system: Escherichia coli; assay: Antibacterial activity against Escherichia coli 10-1 after 18 to 24 hrs by NCCLS method; in short: as §1
[38] = test system: Escherichia coli; assay: Antibacterial activity against extended spectrum beta-lactamases producing Escherichia coli 10-3 after 18 to 24 hrs by NCCLS method; in short: as §1

Structure (SMILES)	MIC [1] [µg/mL]	MIC [2] [µg/mL]	MIC [3] [µg/mL]	MIC [4] [µg/mL]	MIC [5] [µg/mL]	MIC [6] [µg/mL]	MIC [7] [µg/mL]	MIC [8] [µg/mL]	MIC [9] [µg/mL]	MIC [10] [µg/mL]	MIC [11] [µg/mL]	MIC [12] [µg/mL]	MIC [13] [µg/mL]	MIC [14] [µg/mL]	MIC [15] [µg/mL]	MIC [16] [µg/mL]	MIC [17] [µg/mL]	MIC [18] [µg/mL]	MIC [19] [µg/mL]	MIC [20] [µg/mL]	also measured
COc1cccc(CN2CCN(c3cc4c(cc3F)c(=O)c(C(=O)O)cn4C3CC3)CC2)c1OC	32 (≈ 66.5 µM)	16 (≈ 33.2 µM)	0.03 (≈ 0.0623 µM)	> 128	8 (≈ 16.6 µM)	32 (≈ 66.5 µM)	128 (≈ 266 µM)	0.5 (≈ 1.04 µM)	128 (≈ 266 µM)	> 128	> 128	> 128	> 128	32 (≈ 66.5 µM)	32 (≈ 66.5 µM)	16 (≈ 33.2 µM)	16 (≈ 33.2 µM)	0.03 (≈ 0.0623 µM)	8 (≈ 16.6 µM)	> 128	MIC [21]: > 128 µg/mL; MIC [22]: 32 µg/mL (≈ 66.5 µM); MIC [23]: 2 µg/mL (≈ 4.15 µM); MIC [24]: 0.125 µg/mL (≈ 0.26 µM); MIC [25]: 32 µg/mL (≈ 66.5 µM); MIC [26]: 32 µg/mL (≈ 66.5 µM); MIC [27]: 8 µg/mL (≈ 16.6 µM); MIC [28]: 32 µg/mL (≈ 66.5 µM); MIC [29]: 2 µg/mL (≈ 4.15 µM); MIC [30]: 64 µg/mL (≈ 133 µM); MIC [31]: 0.25 µg/mL (≈ 0.519 µM); MIC [32]: > 128 µg/mL; MIC [33]: 32 µg/mL (≈ 66.5 µM); MIC [34]: 4 µg/mL (≈ 8.31 µM); MIC [35]: 0.06 µg/mL (≈ 0.125 µM); MIC [36]: 64 µg/mL (≈ 133 µM); MIC [37]: > 128 µg/mL; MIC [38]: > 128 µg/mL
O=C(O)c1cn(C2CC2)c2cc(N3CCN(Cc4ccc(OCc5ccccc5)cc4)CC3)c(F)cc2c1=O	32 (≈ 60.7 µM)	32 (≈ 60.7 µM)	0.5 (≈ 0.948 µM)	> 128	16 (≈ 30.3 µM)	32 (≈ 60.7 µM)	> 128	1 (≈ 1.9 µM)	32 (≈ 60.7 µM)	> 128	> 128	> 128	> 128	128 (≈ 243 µM)	32 (≈ 60.7 µM)	32 (≈ 60.7 µM)	128 (≈ 243 µM)	0.25 (≈ 0.474 µM)	32 (≈ 60.7 µM)	> 128	MIC [21]: > 128 µg/mL; MIC [22]: 32 µg/mL (≈ 60.7 µM); MIC [23]: 32 µg/mL (≈ 60.7 µM); MIC [24]: 0.5 µg/mL (≈ 0.948 µM); MIC [25]: 32 µg/mL (≈ 60.7 µM); MIC [26]: 128 µg/mL (≈ 243 µM); MIC [27]: 8 µg/mL (≈ 15.2 µM); MIC [28]: 16 µg/mL (≈ 30.3 µM); MIC [29]: 8 µg/mL (≈ 15.2 µM); MIC [30]: 64 µg/mL (≈ 121 µM); MIC [31]: 1 µg/mL (≈ 1.9 µM); MIC [32]: 64 µg/mL (≈ 121 µM); MIC [33]: 32 µg/mL (≈ 60.7 µM); MIC [34]: 8 µg/mL (≈ 15.2 µM); MIC [35]: 4 µg/mL (≈ 7.58 µM); MIC [36]: 32 µg/mL (≈ 60.7 µM); MIC [37]: > 128 µg/mL; MIC [38]: > 128 µg/mL
COc1ccc(CN2CCN(c3cc4c(cc3F)c(=O)c(C(=O)O)cn4C3CC3)CC2)cc1OC	64 (≈ 133 µM)	16 (≈ 33.2 µM)	0.125 (≈ 0.26 µM)	> 128	8 (≈ 16.6 µM)	64 (≈ 133 µM)	64 (≈ 133 µM)	0.5 (≈ 1.04 µM)	128 (≈ 266 µM)	64 (≈ 133 µM)	> 128	> 128	> 128	64 (≈ 133 µM)	32 (≈ 66.5 µM)	32 (≈ 66.5 µM)	16 (≈ 33.2 µM)	0.125 (≈ 0.26 µM)	8 (≈ 16.6 µM)	> 128	MIC [21]: > 128 µg/mL; MIC [22]: 16 µg/mL (≈ 33.2 µM); MIC [23]: 16 µg/mL (≈ 33.2 µM); MIC [24]: 0.25 µg/mL (≈ 0.519 µM); MIC [25]: 32 µg/mL (≈ 66.5 µM); MIC [26]: 32 µg/mL (≈ 66.5 µM); MIC [27]: 8 µg/mL (≈ 16.6 µM); MIC [28]: 32 µg/mL (≈ 66.5 µM); MIC [29]: 2 µg/mL (≈ 4.15 µM); MIC [30]: 64 µg/mL (≈ 133 µM); MIC [31]: 4 µg/mL (≈ 8.31 µM); MIC [32]: > 128 µg/mL; MIC [33]: 32 µg/mL (≈ 66.5 µM); MIC [34]: 4 µg/mL (≈ 8.31 µM); MIC [35]: 0.125 µg/mL (≈ 0.26 µM); MIC [36]: 64 µg/mL (≈ 133 µM); MIC [37]: > 128 µg/mL; MIC [38]: > 128 µg/mL
